Experimental data from ChEMBL document CHEMBL1932969, “Acyl derivatives of boswellic acids as inhibitors of NF-κB and STATs” (Bioorg Med Chem Lett, 2012).

Tests used:
Assay type in all cases: functional
DU-145 = test: Anticancer activity against human DU145 cells assessed as growth inhibition at 50 uM after 48 hrs by SRB assay; conditions: DU-145, 48 h, read-out: GI
How it was run: (§1)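 Cells exposed to test compounds at 50 µM for 48 h. Read-out is percent growth inhibition, with SEM given. 5-Fluorouracil and adriamycin serve as reference agents.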

HEp-2 = test: Anticancer activity against human Hep2 cells assessed as growth inhibition at 50 uM after 48 hrs by SRB assay; conditions: HEp-2, 48 h, read-out: GI; how it was run: as §1
PC-3 = test: Anticancer activity against human PC3 cells assessed as growth inhibition at 50 uM after 48 hrs by SRB assay; conditions: PC-3, 48 h, read-out: GI; how it was run: as §1
HT-29 = test: Anticancer activity against human HT-29 cells assessed as growth inhibition at 50 uM after 48 hrs by SRB assay; conditions: HT-29, 48 h, read-out: GI; how it was run: as §1
COLO 205 = test: Anticancer activity against human COLO205 cells assessed as growth inhibition at 50 uM after 48 hrs by SRB assay; conditions: COLO 205, 48 h, read-out: GI; how it was run: as §1
SW-620 = test: Anticancer activity against human SW620 cells assessed as growth inhibition at 50 uM after 48 hrs by SRB assay; conditions: SW-620, 48 h, read-out: GI; how it was run: as §1

Row | Structure (SMILES) | inhibition of growth at 50 µM (DU-145) [%] | inhibition of growth at 50 µM (HEp-2) [%] | inhibition of growth at 50 µM (PC-3) [%] | inhibition of growth at 50 µM (HT-29) [%] | inhibition of growth at 50 µM (COLO 205) [%] | inhibition of growth at 50 µM (SW-620) [%]
1 | CO[C@@]12[C@H](COC(N)=O)C3=C(C(=O)C(C)=C(N)C3=O)N1C[C@@H]1N[C@@H]12 [MITOMYCIN] | 48 | 58 | 55 | 60 | 43 | 55
2 | O=c1[nH]cc(F)c(=O)[nH]1 [FLUOROURACIL] | 35 | 29 | 16 | 41 | 29 | 44
3 | C[C@H]1[C@H](C)CC[C@]2(C)CC[C@]3(C)C(=CC[C@@H]4[C@@]5(C)CC[C@H](O)[C@](C)(C(=O)O)[C@@H]5CC[C@]43C)[C@H]12 | 89 | 69 | 72 | 70 | 81 | 63
4 | C[C@H]1[C@H](C)CC[C@]2(C)CC[C@]3(C)C(=CC(=O)[C@@H]4[C@@]5(C)CC[C@@H](OC(=O)CCC(=O)O)[C@](C)(C(=O)O)[C@@H]5CC[C@]43C)[C@H]12 | 51 | 6 | 38 | 5 | 2 | 4
5 | C[C@H]1[C@H](C)CC[C@]2(C)CC[C@]3(C)C(=CC(=O)[C@@H]4[C@@]5(C)CC[C@H](OC(=O)CCC(=O)O)[C@](C)(C(=O)O)[C@@H]5CC[C@]43C)[C@H]12 | 83 | 19 | 62 | 17 | 28 | 4
6 | COC(=O)[C@@]1(C)[C@H](O)CC[C@@]2(C)[C@H]1CC[C@]1(C)[C@@H]2CC=C2[C@@H]3[C@@H](C)[C@H](C)CC[C@]3(C)CC[C@]21C | 85 | 26 | 54 | 35 | 43 | 46
7 | COC(=O)[C@@]1(C)C(=O)CC[C@]2(C)[C@H]3CC=C4[C@@H]5[C@@H](C)[C@H](C)CC[C@]5(C)CC[C@@]4(C)[C@]3(C)CC[C@@H]12 | 50 | 7 | 44 | 33 | 34 | 34
8 | C[C@H]1[C@H](C)CC[C@]2(C)CC[C@]3(C)C(=CC[C@@H]4[C@@]5(C)CC[C@@H](OC=O)[C@](C)(C(=O)O)[C@@H]5CC[C@]43C)[C@H]12 | 90 | 72 | 95 | 76 | 90 | 87
9 | COC(=O)[C@]1(C)[C@@H]2CC[C@]3(C)[C@H](C(=O)C=C4[C@@H]5[C@@H](C)[C@H](C)CC[C@]5(C)CC[C@]43C)[C@@]2(C)CC[C@@H]1O | 4 | 0 | 5 | 8 | 21 | 10
10 | COc1cccc2c1C(=O)c1c(O)c3c(c(O)c1C2=O)C[C@@](O)(C(=O)CO)C[C@@H]3O[C@H]1C[C@H](N)[C@H](O)[C@H](C)O1 [DOXORUBICIN] | 90 | 64 | 86 | 88 | 81 | 72
11 | CC(=O)O[C@H]1CC[C@@]2(C)[C@@H](CC[C@]3(C)[C@@H]2CC=C2[C@@H]4[C@@H](C)[C@H](C)CC[C@]4(C)CC[C@]23C)[C@@]1(C)C(=O)O | 87 | 42 | 56 | 31 | 32 | 35
12 | C[C@H]1[C@H](C)CC[C@]2(C)CC[C@]3(C)C(=CC(=O)[C@@H]4[C@@]5(C)CC[C@H](O)[C@](C)(C(=O)O)[C@@H]5CC[C@]43C)[C@H]12 | 84 | 51 | 70 | 44 | 49 | 45
